Measurements as given in ChEMBL document CHEMBL1777741, “Design of a potent, soluble glucokinase activator with increased pharmacokinetic half-life” (Bioorg Med Chem Lett, 2011).
Converted amounts (≈) assume the structure as drawn.

Columns and labels:
[1] = in vitro; details: rat, plasma
[2] = target: T1, Hexokinase-4 (Homo sapiens, UniProt P35557); test: Activation of His-tagged recombinant glucokinase expressed in Escherichia coli using [14C]-glucose substrate by […]
T1 sequence (P35557 whole entry): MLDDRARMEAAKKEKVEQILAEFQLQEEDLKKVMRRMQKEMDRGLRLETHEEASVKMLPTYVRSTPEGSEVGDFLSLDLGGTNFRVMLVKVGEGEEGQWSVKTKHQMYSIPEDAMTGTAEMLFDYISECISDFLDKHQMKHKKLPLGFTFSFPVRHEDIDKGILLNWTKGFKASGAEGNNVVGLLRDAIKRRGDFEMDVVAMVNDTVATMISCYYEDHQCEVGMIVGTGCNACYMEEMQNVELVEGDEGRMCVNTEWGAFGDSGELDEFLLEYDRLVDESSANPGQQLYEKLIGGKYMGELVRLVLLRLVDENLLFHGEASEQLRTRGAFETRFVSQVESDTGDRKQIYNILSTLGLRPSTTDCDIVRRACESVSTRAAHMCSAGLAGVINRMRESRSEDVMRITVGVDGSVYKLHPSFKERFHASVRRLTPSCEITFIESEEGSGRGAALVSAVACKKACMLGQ

[3] = in vivo; details: CR-Han Wistar, rat, iv, 1 mg/kg
[4] = Clearance in dog; assay type: ADME, organism-based, Canis lupus familiaris; details: in vivo
[5] = Solubility of the compound; assay type: physicochemical
[6] = Percentage unbound in human plasma; assay type: ADME, cell-free
Procedure, shortened: (§1)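 Unbound fraction in plasma was measured by equilibrium dialysis and reported as percentage free.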

[7] = Bioavailability in dog; assay type: ADME, organism-based, Canis lupus familiaris; details: in vivo
[8] = Intrinsic clearance in dog hepatocytes measured per 10^6 cells; assay type: ADME, cell-based, Canis lupus familiaris, Liver, Hepatocyte
[9] = Half life in dog; assay type: ADME, organism-based, Canis lupus familiaris; details: in vivo
[10] = Intrinsic clearance in human hepatocytes measured per 10^6 cells; assay type: ADME, cell-based, Liver, Hepatocyte
[11] = Percentage unbound in dog plasma; assay type: ADME, cell-free, Canis lupus familiaris
Procedure, shortened: as §1

[12] = Bioavailability in rat; assay type: ADME, organism-based; details: in vivo
[13] = Intrinsic clearance in rat hepatocytes measured per 10^6 cells; assay type: ADME, cell-based, Liver, Hepatocyte
[14] = Half life in rat; assay type: ADME, organism-based; details: in vivo

fraction unbound [1] | EC50 [2] [nM] | clearance [3] [mL/min/kg] | also measured | Structure (SMILES)
0.0025 | 40 | 1 |  | COC[C@H](C)Oc1cc(O[C@@H](C)Cc2ccc(F)cc2)cc(C(=O)Nc2ccc(C(=O)O)cn2)c1
0.0042 |  | 6.1 |  | COC[C@H](C)Oc1cc(O[C@@H](C)Cc2ccccc2OC)cc(C(=O)Nc2ccc(C(=O)O)cn2)c1
0.001 |  | 1.1 |  | COC[C@H](C)Oc1cc(O[C@@H](C)Cc2cc(F)cc(F)c2)cc(C(=O)Nc2ccc(C(=O)O)cn2)c1
0.0025 | 30 | 1.6 |  | COC[C@H](C)Oc1cc(O[C@@H](C)Cc2ccc(Cl)o2)cc(C(=O)Nc2ccc(C(=O)O)cn2)c1
0.0042 | > 10000 |  |  | COCC(C)(C)Oc1cc(O[C@@H](C)Cc2ccccc2)cc(C(=O)Nc2ccc(C(=O)O)cn2)c1
0.0109 | > 10000 |  |  | C[C@@H](Cc1ccccc1)Oc1cc(OC2CCOCC2)cc(C(=O)Nc2ccc(C(=O)O)cn2)c1
0.0033 | 70 | 2.9 |  | COC[C@H](C)Oc1cc(OC[C@H](C)c2ccccc2)cc(C(=O)Nc2ccc(C(=O)O)cn2)c1
0.001 | 100 | 1.6 |  | CC(C)Oc1cc(OC2Cc3ccccc3C2)cc(C(=O)Nc2ccc(C(=O)O)cn2)c1
0.0021 |  | 0.2 |  | CC(C)Oc1cc(Oc2ccccc2)cc(C(=O)Nc2ccc(C(=O)O)cn2)c1
0.0055 | 160 | 0.4 |  | COC[C@H](C)Oc1cc(Oc2ccccc2)cc(C(=O)Nc2ccc(C(=O)O)cn2)c1
0.0069 | 60 | 3.2 |  | COC[C@H](C)Oc1cc(Oc2ccc(OC)cc2)cc(C(=O)Nc2ccc(C(=O)O)cn2)c1
0.0016 | 110 | 0.8 |  | COC[C@H](C)Oc1cc(Oc2cccc(Cl)c2)cc(C(=O)Nc2ccc(C(=O)O)cn2)c1
0.0012 |  | 0.9 |  | COC[C@H](C)Oc1cc(Oc2ccc(Cl)cc2)cc(C(=O)Nc2ccc(C(=O)O)cn2)c1
0.0021 | 180 | 0.2 |  | COC[C@H](C)Oc1cc(Oc2cccc(F)c2)cc(C(=O)Nc2ccc(C(=O)O)cn2)c1
0.0122 | 400 |  |  | COC[C@H](C)Oc1cc(Oc2cccc(N(C)C)c2)cc(C(=O)Nc2ccc(C(=O)O)cn2)c1
0.0738 | 60 | 8.2 |  | COC[C@H](C)Oc1cc(Oc2ccc(S(C)(=O)=O)cc2)cc(C(=O)Nc2ccc(C(=O)O)cn2)c1
0.0023 | 90 | 0.1 | clearance [4]: 5.2 mL/min/kg; solubility [5]: 841 µM (≈ 386 µg/mL); fraction unbound [6]: 0.0055; bioavailability [7]: > 100%; hepatocyte CLint [8]: < 1 µL/min/1e6 cells; half-life [9]: 4.9 h; hepatocyte CLint [10]: < 1 µL/min/1e6 cells; fraction unbound [11]: 0.0159; bioavailability [12]: 97%; hepatocyte CLint [13]: < 1 µL/min/1e6 cells; half-life [14]: 15.8 h | COC[C@H](C)Oc1cc(Oc2cc(F)cc(F)c2)cc(C(=O)Nc2ccc(C(=O)O)cn2)c1
0.004 |  | 1.9 | fraction unbound [6]: 0.0044; hepatocyte CLint [8]: < 1 µL/min/1e6 cells; half-life [9]: 1.4 h; hepatocyte CLint [10]: < 1 µL/min/1e6 cells; fraction unbound [11]: 0.0146; hepatocyte CLint [13]: < 1 µL/min/1e6 cells; half-life [14]: 4.5 h | COC[C@H](C)Oc1cc(O[C@@H](C)Cc2ccccc2)cc(C(=O)Nc2ccc(C(=O)O)cn2)c1
0.0023 |  | 3.3 |  | CC(C)Oc1cc(O[C@@H](C)Cc2ccccc2)cc(C(=O)Nc2ccc(C(=O)O)cn2)c1
0.0035 | 150 | 0.6 |  | CC(C)Oc1cc(O[C@@H](C)c2ccccc2)cc(C(=O)Nc2ccc(C(=O)O)cn2)c1
